Laboratory results taken from ChEMBL document CHEMBL4265971, “Modified carbazoles destabilize microtubules and kill glioblastoma multiform cells” (Eur J Med Chem, 2018).
Activity calls are given as the source filed them. The rule behind the calls is not given here.

How the values were obtained:
T98G [1] = assay: Cytotoxicity against human T98G cells after 72 hrs by WST-1 assay; format: functional, cell-based
In short: (§1)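 Viability read with WST-1 72 h after treatment with increasing concentrations; DMSO vehicle 0.1% final. T98G and HepG2 grown in DMEM/10% FBS/pen-strep at 37 °C, 5% CO2. Patient-derived GBM cells (WHO grade IV; proneural, classical, mesenchymal) grown in NeuroCult NSA with B-27, 20 ng/mL EGF and 20 ng/mL FGF2. EC50 from curve fit, reported only when extrapolable. Mean of ≥3 independent experiments in triplicate.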

T98G [2] = assay: Cytotoxicity against human T98G cells assessed as cell killing at 10 uM after 72 hrs by WST-1 assay relative to control; format: functional
In short: (§2)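 Maximal killing is the largest % loss of viability against 0.1% DMSO vehicle, read by WST-1 72 h after treatment, at the stated concentration. T98G/HepG2 grown in DMEM/10% FBS; patient-derived GBM grown in NeuroCult NSA with B-27, EGF and FGF2 (20 ng/mL each). Mean ± SEM of ≥3 independent experiments in triplicate.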

T98G [3] = assay: Cytotoxicity against human T98G cells assessed as cell killing at 3 uM after 72 hrs by WST-1 assay relative to control; format: functional; in short: as §2
SF-295 = assay: Cytotoxicity against human SF295 cells after 48 hrs by sulforhodamine B assay; format: functional, cell-based
HepG2 [4] = assay: Cytotoxicity against human HepG2 cells after 72 hrs by WST-1 assay; format: functional, cell-based; conditions: HepG2, 72 h; in short: as §1
GBM [5] = assay: Cytotoxicity against patient-derived proneural GBM cells after 72 hrs by WST-1 assay; format: functional, cell-based; conditions: Homo sapiens; in short: as §1
Bos taurus = species on record: Bos taurus; assay: Inhibition of [3H]colchicine binding to bovine brain tubulin at 5 uM after 1 hr liquid scintillation counting assay relative to control
COLO 205 = assay: Cytotoxicity against human COLO205 cells after 48 hrs by sulforhodamine B assay; format: functional, cell-based
GBM [6] = assay: Cytotoxicity against patient-derived mesenchymal GBM cells assessed as cell killing at 1 uM after 72 hrs by WST-1 assay relative to control; format: functional, Homo sapiens; in short: as §2
HT-29 = assay: Cytotoxicity against human HT-29 cells after 48 hrs by sulforhodamine B assay; format: functional, cell-based
HCC 2998 = assay: Cytotoxicity against human HCC2998 cells after 48 hrs by sulforhodamine B assay; format: functional, cell-based
GBM [7] = assay: Cytotoxicity against patient-derived classical GBM cells assessed as cell killing at 3 uM after 72 hrs by WST-1 assay relative to control; format: functional, Homo sapiens; in short: as §2
GBM [8] = assay: Cytotoxicity against patient-derived mesenchymal GBM cells after 72 hrs by WST-1 assay; format: functional, cell-based; conditions: Homo sapiens; in short: as §1
HepG2 [9] = assay: Cytotoxicity against human HepG2 cells assessed as cell killing at 5.6 uM after 72 hrs by WST-1 assay relative to control; format: functional; in short: as §2
SF-539 = assay: Cytotoxicity against human SF539 cells after 48 hrs by sulforhodamine B assay; format: functional, cell-based
GBM [10] = assay: Cytotoxicity against patient-derived classical GBM cells after 72 hrs by WST-1 assay; format: functional, cell-based; conditions: Homo sapiens; in short: as §1
[11] = Induction of bovine brain microtubule destabilization assessed as increase in free tubulin levels after 15 mins by Coomassie G-250 staining-based polyacrylamide gel electrophoresis method; parameters: species or system Bos taurus
In short: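 Bovine brain tubulin purified, polymerized into MTs and sheared. Sheared MTs incubated with compound at 37 °C for 15 min, then centrifuged 10 min at 42,000 rpm at 37 °C. Supernatant (free tubulin) and pellet (MT) run on polyacrylamide gels. EC50 from representative experiments repeated three times.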

[12] = Inhibition of bovine brain t in presence of 0.4 mM GTP; parameters: species or system Bos taurus
GBM [13] = assay: Cytotoxicity against patient-derived proneural GBM cells assessed as cell killing at 1 uM after 72 hrs by WST-1 assay relative to control; format: functional, Homo sapiens; in short: as §2
HepG2 [14] = assay: Cytotoxicity against human HepG2 cells assessed as cell killing at 10 uM after 72 hrs by WST-1 assay relative to control; format: functional; in short: as §2
GBM [15] = assay: Cytotoxicity against patient-derived mesenchymal GBM cells assessed as cell killing at 3 uM after 72 hrs by WST-1 assay relative to control; format: functional, Homo sapiens; in short: as §2

SMILES: Cc1ccc(C(=O)c2ccc3c(c2)c2ccccc2n3CC(F)(F)F)c2ccccc12
- EC50 (T98G [1]): 5600 nM
- %max (T98G [2]): 35.6%

SMILES: CCn1c2ccccc2c2cc(C(=O)c3ccc(F)cc3)ccc21
- EC50 (T98G [1]): 8000 nM
- %max (T98G [2]): 54.8%

SMILES: CCn1c2ccccc2c2cc(C(=O)c3cccc4ccccc34)ccc21
- EC50 (T98G [1]): 1700 nM
- %max (T98G [2]): 72%

SMILES: CCn1c2ccccc2c2cc(C(=O)c3ccc(Cl)cc3)ccc21
- EC50 (T98G [1]): 1500 nM
- %max (T98G [2]): 71.1%

SMILES: CCn1c2ccccc2c2cc(C(=O)Cc3ccccc3)ccc21
- EC50 (T98G [1]): > 10000 nM
- %max (T98G [2]): 14%

SMILES: CCn1c2ccccc2c2cc(C(=O)c3ccc(C)cc3)ccc21
- EC50 (T98G [1]): 993 nM
- %max (T98G [3]): 83.6%

SMILES: CCn1c2ccccc2c2cc(C(=O)c3ccc(C)c4ccccc34)ccc21
- Activity (SF-295): Active
- EC50 (HepG2 [4]): 1690 nM
- EC50 (T98G [1]): 87 nM
- EC50 (GBM [5]): 542 nM
- inhibition (Bos taurus): 53%
- Activity (COLO 205): Active
- %max (GBM [6]): 64.3%
- Activity (HT-29): Active
- %max (T98G [2]): 45.3%
- Activity (HCC 2998): Active
- %max (GBM [7]): 47.9%
- EC50 (GBM [8]): 268 nM
- %max (HepG2 [9]): 25%
- Activity (SF-539): Active
- EC50 (GBM [10]): 698 nM
- EC50 [11]: 2100 nM
- IC50 [12]: 1400 nM

SMILES: CCn1c2ccccc2c2cc(C(O)c3ccc(C)c4ccccc34)ccc21 (centres undefined)
- Activity (SF-295): Active
- EC50 (HepG2 [4]): 101 nM
- EC50 (T98G [1]): 560 nM
- %max (T98G [3]): 72.8%
- EC50 (GBM [5]): 630 nM
- inhibition (Bos taurus): 70%
- Activity (COLO 205): Active
- Activity (HT-29): Active
- Activity (HCC 2998): Active
- %max (GBM [7]): 56%
- EC50 (GBM [8]): 386 nM
- Activity (SF-539): Active
- EC50 (GBM [10]): 633 nM
- %max (GBM [13]): 44%
- %max (HepG2 [14]): 30.8%
- EC50 [11]: 6400 nM
- %max (GBM [15]): 50.6%
- IC50 [12]: 1600 nM

SMILES: CCn1c2ccccc2c2cc(C(=O)c3cccc4cccnc34)ccc21
- EC50 (T98G [1]): 8800 nM
- %max (T98G [2]): 60%
